# Published values collected from several papers.
# Lines come from different studies, so protocols differ.
# Target: Myosin-IIIb (MYO3B, Homo sapiens, UniProt Q8WXR4)
# One construct used (Q8WXR4 1-1341): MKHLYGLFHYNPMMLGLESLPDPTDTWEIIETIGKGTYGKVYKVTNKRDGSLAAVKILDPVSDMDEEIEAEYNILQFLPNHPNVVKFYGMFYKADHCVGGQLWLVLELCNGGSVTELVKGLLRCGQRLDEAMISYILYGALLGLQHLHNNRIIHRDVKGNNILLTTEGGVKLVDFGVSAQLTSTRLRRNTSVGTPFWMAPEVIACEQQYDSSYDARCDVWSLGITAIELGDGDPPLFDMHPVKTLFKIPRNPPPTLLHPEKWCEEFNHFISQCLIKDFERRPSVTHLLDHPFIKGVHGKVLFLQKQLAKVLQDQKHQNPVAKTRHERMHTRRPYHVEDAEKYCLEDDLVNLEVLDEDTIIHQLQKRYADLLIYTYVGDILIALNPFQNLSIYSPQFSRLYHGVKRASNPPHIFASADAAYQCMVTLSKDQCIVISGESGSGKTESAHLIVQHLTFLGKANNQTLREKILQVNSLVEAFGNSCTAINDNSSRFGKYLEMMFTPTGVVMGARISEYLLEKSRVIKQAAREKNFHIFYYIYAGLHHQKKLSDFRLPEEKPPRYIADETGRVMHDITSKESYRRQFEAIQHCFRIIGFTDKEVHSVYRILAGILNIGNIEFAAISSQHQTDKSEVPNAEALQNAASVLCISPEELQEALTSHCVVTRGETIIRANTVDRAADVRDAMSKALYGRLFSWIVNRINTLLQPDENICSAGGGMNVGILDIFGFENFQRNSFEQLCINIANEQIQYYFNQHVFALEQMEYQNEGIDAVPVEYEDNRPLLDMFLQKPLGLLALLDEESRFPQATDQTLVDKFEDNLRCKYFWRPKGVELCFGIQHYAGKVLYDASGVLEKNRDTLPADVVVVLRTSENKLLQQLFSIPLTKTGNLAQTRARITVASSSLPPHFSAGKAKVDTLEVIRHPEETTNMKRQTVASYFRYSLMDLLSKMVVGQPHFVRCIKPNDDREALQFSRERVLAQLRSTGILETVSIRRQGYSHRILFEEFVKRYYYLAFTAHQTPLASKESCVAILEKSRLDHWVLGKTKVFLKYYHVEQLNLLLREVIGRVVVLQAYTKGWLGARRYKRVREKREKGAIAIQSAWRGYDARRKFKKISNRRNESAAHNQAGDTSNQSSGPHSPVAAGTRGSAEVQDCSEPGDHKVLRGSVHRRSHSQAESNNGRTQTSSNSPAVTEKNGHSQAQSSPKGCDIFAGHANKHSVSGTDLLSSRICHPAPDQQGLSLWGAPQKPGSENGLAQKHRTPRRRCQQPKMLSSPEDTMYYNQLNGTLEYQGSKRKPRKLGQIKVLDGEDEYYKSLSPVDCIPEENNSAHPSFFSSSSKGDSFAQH
SMILES,assay,conditions,remaining binding [%]
C=CC(=O)N1CCC(C(=O)NCC(=O)N2CCN(c3nc(-c4cnc(N)nc4C(F)F)nc(N4CCOCC4)n3)CC2)CC1,"binding, competition with immobilised ligand",1 µM,96
Cc1cnc(Nc2ccc(C(=O)N3CCC(N4CCCC4)CC3)cc2)nc1-c1cc2ccccc2s1,"binding, competition with immobilised ligand",1 µM,100
C[C@@H](c1cccc(C#N)c1)n1cc(Cl)cc(C(N)=O)c1=N,"binding, competition with immobilised ligand",1 µM,100
CN(C)c1nccc(-c2cnn3ncccc23)n1,binding,1 µM,100
Nc1ncc2c(n1)-c1c([nH]c3ccc(C#CC4CC4)cc13)CCCC2,"binding, competition with immobilised ligand",1 µM,75
c1cncc(-c2cccc(Nc3nccc(NC4CCCCC4)n3)c2)c1,"binding, competition with immobilised ligand",10 µM,100
CC1=C(C#N)C(c2ccc3c(c2)c(NC(=O)c2ccccc2C)nn3C)C(C#N)=C(C)N1,"binding, competition with immobilised ligand",1 µM,100
CNC(=O)[C@@H]1CC[C@@H](n2c(-c3ccc4cnccc4c3)nc3ccc(C(=O)NCc4cccc(C(N)=O)c4)cc32)C1,"binding, competition with immobilised ligand",1 µM,98
FC(F)(F)Oc1cccc(-c2cnc3ccc(-c4ccncc4)nn23)c1,"cell-free assay, competition with immobilised ligand",5 µM,100
CNCc1ccccc1-c1csc([C@@H](C)Nc2nc(C)nc3cc(OC)c(OC)cc23)c1,"cell-free assay, competition with immobilised ligand",1 µM,47
O=C(NCCCN1CCOCC1)c1ccc(Nc2ncc(Cl)c(-c3ccc(Cl)s3)n2)cc1,"binding, competition with immobilised ligand",1 µM,100
CN(C)c1nccc(-c2cnc3ncccn23)n1,binding,1 µM,79
FC(F)(F)c1ccc2c(c1)nc(-c1cccnc1)n2C1CC1,"cell-free assay, competition with immobilised ligand",1 µM,67
CN(c1nccc(-c2cnn3ncccc23)n1)C1CC1,binding,1 µM,83
O=C(c1ccc(Nc2ncc(Cl)c(-c3cc4ccccc4s3)n2)cc1)N1CCC(N2CCCC2)CC1,"binding, competition with immobilised ligand",1 µM,100
C[C@@H]1CCN(c2nccc(-c3cnn4ncccc34)n2)C1,binding,1 µM,100
CCC(=O)N[C@@H]1CC[C@H](C(=O)N(C)c2ccc(-c3nc4ccccc4o3)cc2)C1,"cell-free assay, competition with immobilised ligand",1 µM,100
N[C@H]1CCN(c2nccc(-c3cnn4ncccc34)n2)C1,binding,1 µM,100
O=C(Nc1c[nH]nc1C(=O)NC1CCNCC1)c1cc(F)cc(F)c1,"binding, competition with immobilised ligand",1 µM,100
CS(=O)(=O)c1cc(C2(NC(=O)c3cncc4c3cnn4-c3ccc(F)cc3)CC2)ccn1,"cell-free assay, competition with immobilised ligand",1 µM,100
CN(CCCC(F)(F)F)c1nccc(-c2cnn3ncccc23)n1,binding,1 µM,92
